Assay results: ChEMBL document CHEMBL4177662, “Phosphamide-containing diphenylpyrimidine analogues (PA-DPPYs) as potent focal adhesion kinase (FAK) inhibitors with enhanced activity against pancreatic cancer cell lines” (Bioorg Med Chem, 2017)

Legend:
[1] = molecular target: Focal adhesion kinase 1 (Homo sapiens, UniProt Q05397); experiment: Inhibition of recombinant human N-terminal His-tagged FAK cytoplasmic domain (393 to 698 residues) expressed in baculovirus infected sf9 cells assessed as reduction in autophosphorylation after 60 mins by ADP-Glo kinase assay
Sequence of Focal adhesion kinase 1 (Q05397 whole entry, the tested form may be a part): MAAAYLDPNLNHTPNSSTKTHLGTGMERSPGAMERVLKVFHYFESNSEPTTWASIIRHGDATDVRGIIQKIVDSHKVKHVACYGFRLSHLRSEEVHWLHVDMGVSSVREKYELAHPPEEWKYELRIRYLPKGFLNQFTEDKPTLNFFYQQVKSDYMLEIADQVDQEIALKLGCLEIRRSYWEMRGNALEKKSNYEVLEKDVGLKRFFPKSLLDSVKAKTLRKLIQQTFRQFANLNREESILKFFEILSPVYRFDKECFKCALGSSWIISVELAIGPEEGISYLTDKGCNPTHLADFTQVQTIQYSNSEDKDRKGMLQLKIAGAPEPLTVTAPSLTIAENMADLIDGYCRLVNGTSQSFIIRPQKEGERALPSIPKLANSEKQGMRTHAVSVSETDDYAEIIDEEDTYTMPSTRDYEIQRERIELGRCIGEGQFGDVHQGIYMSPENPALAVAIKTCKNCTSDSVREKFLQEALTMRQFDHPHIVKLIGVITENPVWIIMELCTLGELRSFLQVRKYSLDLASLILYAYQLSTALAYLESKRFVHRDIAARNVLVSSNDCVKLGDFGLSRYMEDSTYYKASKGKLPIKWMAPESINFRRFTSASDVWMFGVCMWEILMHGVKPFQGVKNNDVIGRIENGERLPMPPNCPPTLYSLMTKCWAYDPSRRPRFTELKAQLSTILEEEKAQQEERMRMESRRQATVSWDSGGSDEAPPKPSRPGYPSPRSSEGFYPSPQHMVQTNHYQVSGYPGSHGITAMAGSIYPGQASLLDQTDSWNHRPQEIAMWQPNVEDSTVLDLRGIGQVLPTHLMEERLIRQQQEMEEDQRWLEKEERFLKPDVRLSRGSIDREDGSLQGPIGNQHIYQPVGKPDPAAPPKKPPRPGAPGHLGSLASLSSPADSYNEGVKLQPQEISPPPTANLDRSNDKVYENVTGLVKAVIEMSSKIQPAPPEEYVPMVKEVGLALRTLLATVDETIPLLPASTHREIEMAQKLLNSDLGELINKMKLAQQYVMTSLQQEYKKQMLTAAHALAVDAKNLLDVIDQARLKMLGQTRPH
Method in brief: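 ADP-Glo luminescence assay. The kinase reaction ran in 1× kinase buffer with compound at 1 to 200 nM, for 60 min at room temperature. ADP-Glo reagent was then added to stop the reaction and deplete leftover ATP (40 min, room temperature). Detection reagent converted ADP to ATP for luciferase read-out (30 min). IC50 from curve fitting, mean ± SE of three independent experiments.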

[2] = test system: ASPC1; experiment: Antiproliferative activity against human Aspc-1 cells after 72 hrs by MTT assay; assay type: functional, cell-based; conditions: ASPC1, 72 h
Method in brief: (§1)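 Cells grown in DMEM with 10% FBS and 1% penicillin-streptomycin at 37 °C, 5% CO2. Seeded at 4,000 to 5,000 cells/well, cultured one day, then exposed to compounds for 72 h at 1.25 to 40 μmol/L, five replicates per concentration. MTT absorbance read at 570 nm. IC50 from five-point dose-response curves; mean of at least three separate experiments.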

[3] = test system: BXPC-3; experiment: Antiproliferative activity against human BxPC3 cells after 72 hrs by MTT assay; assay type: functional, cell-based; conditions: BXPC-3, 72 h; method in brief: as §1
[4] = Antiproliferative activity against human HPDE6c7 cells after 72 hrs by MTT assay; assay type: cell-based; conditions: HPDE6c7, 72 h; method in brief: as §1
[5] = test system: PANC-1; experiment: Antiproliferative activity against human PANC1 cells after 72 hrs by MTT assay; assay type: functional, cell-based; conditions: PANC-1, 72 h; method in brief: as §1

SMILES | IC50 [1] [µM] | IC50 [2] [µM] | IC50 [3] [µM] | IC50 [4] [µM] | IC50 [5] [µM]
CCOP(=O)(Cc1ccc(Nc2ncc([N+](=O)[O-])c(Nc3ccccc3C(=O)NC)n2)cc1)N1CCOCC1 (configuration not stated) | 0.00569 | 6.42 | 1.02 | 8.11 | > 40
CCOP(=O)(CCCOc1ccc(Nc2ncc(Cl)c(Nc3ccccc3C(=O)NC)n2)cc1)OCC | 0.0107 | 4.93 | 1.04 | 4.43 | 10.9
CCOP(=O)(CCCOc1ccc(Nc2ncc([N+](=O)[O-])c(Nc3ccccc3C(=O)NC)n2)cc1)OCC | 0.00618 | 18.3 | 2.04 | 1.96 | 25.4
CCOP(=O)(Cc1ccc(Nc2ncc([N+](=O)[O-])c(Nc3ccccc3C(=O)NC)n2)cc1)OCC | 0.00501 | 15.2 | 0.82 | 4.6 | 19.2
CCOP(=O)(Cc1ccc(Nc2ncc(Cl)c(Nc3ccccc3C(=O)NC)n2)cc1)OCC | 0.00425 | 3.31 | 0.02 | 5.44 | 14.8
CNC(=O)c1ccccc1Nc1nc(Nc2ccc(N3CCOCC3)cc2OC)ncc1Cl | – | – | – | 11.4 | > 20
